Screening data deposited in PubChem by The Scripps Research Institute Molecular Screening Center.
Compounds with a hit are over-represented: about 4.6% of the library has one in this group of screens.
OX1R antag-1 – blocks the human orexin 1 receptor | AID 485270 | inhibition, % at 6.6 µM | 330,000 tested, 1.8% active | OX1R-expressing cells, FRET antagonist read-out; in the data active = inhibition mostly above about 38%, no sharp cut-off; inactive = mostly below about 40%
Target sequence (O43613 whole entry, looked up): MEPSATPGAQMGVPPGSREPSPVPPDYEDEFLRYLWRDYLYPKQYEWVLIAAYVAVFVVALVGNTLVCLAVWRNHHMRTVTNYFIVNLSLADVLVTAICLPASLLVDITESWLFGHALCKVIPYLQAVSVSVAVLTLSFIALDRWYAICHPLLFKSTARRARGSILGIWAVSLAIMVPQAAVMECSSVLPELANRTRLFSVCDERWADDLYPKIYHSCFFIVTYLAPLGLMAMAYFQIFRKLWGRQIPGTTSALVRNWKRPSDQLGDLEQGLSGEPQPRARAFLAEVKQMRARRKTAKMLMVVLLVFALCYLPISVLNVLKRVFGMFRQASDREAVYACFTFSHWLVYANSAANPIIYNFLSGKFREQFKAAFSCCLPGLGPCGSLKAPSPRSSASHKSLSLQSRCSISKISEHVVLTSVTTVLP
CHO parental Ca – counter-screen: ATP calcium response change in parental CHO cells; parental CHO-K1, ATP-induced calcium, Fluo-8 fluorescence; inhibition, % at 5.6 µM; 330,000 tested, 0.63% active; AID 463079;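 active = inhibition above that plate's mean sample inhibition plus 3 SD, cut at about 26% in these data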
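Assay system: untransfected parental CHO cell line. Also added: ATP agonist challenge. Dosing: one dose, 5.6 µM nominal. Measured by: Fluo-8 fluorescence. Read-out: % inhibition. Benchmarks: ATP wells versus no-ATP DMSO wells. Repeats: no replicates.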
TAAR1 ag – human TAAR1 agonism. Q96RJ0. AID 624467. CHO RD-HGA16 TAAR1, Fluo-8 calcium fluorescence; vehicle wells 0%, saturating PEA agonist 100%. 360,000 tested, 0.99% active. activation, % at 3 µM;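 active = activation above the mean activation of all test compounds in the run plus 3 SD, cut at about 38% in these data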
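Test system: RD-HGA16 (CHO) cells co-expressing Gα16 and hTAAR1; dosing: one-point dosing at 3 µM (nominal); timing: 17-24 h seeding, 75 min 37 °C dye, 30 min RT; signal: kinetic Fluo-8 calcium fluorescence; read-out basis: % activation relative to PEA EC100 response; controls: DMSO and PEA EC100; replicates: n 1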
OX1R antag-2 – blocks the human orexin 1 receptor; inhibition, % at 5 µM; CHO/OX1R cells, Fluo-8 calcium fluorescence, orexin A; O43613; 330,000 tested, 0.43% active;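 active = inhibition above its plate's threshold, mean inhibition of all tested compounds on the plate plus 3 SD, cut at about 37% in these data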
GPR7 antag – human neuropeptides B/W receptor 1 antagonism | 290,000 tested, 1.1% active | P48145 | GPR7-expressing cells, fluorescence antagonist assay | AID 1861 | inhibition, % at 4.4 µM; in the data active = inhibition above about 16%, passing the limit was not always enough;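 note: cells stimulated with the agonist NPW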
TAAR1 antagonist – antagonists of human TAAR1 | Q96RJ0 | inhibition, % at 3 µM | CHO RD-HGA16 TAAR1, Fluo-8 calcium fluorescence, antagonist | 360,000 tested, 1.5% active;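 active = inhibition above a per-plate cutoff, the mean inhibition of test compounds on that plate plus 3 SD, cut at about 49% in these data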
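System: CHO RD-HGA16 cells bearing hTAAR1. Reagent: EC80 β-phenethylamine stimulus. Schedule: seeding 17-24 h prior, 75-min 37 °C, 30-min RT dye loading. Signal: Fluo-8 intracellular calcium dye fluorescence, real-time kinetic reads. Read-out: % inhibition from peak post-agonist over basal fluorescence ratio. Benchmarks: vehicle wells and EC80 agonist wells. Replicates: n of 1.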
A number is an active result.

What do the screens show for `CCOc1ccc(S(=O)(=O)N2CCc3ccccc3C2)cc1`?
OX1R antag-1: inactive; CHO parental Ca: inactive; TAAR1 ag: inactive; OX1R antag-2: inactive; GPR7 antag: 19.8; TAAR1 antagonist: inactive

How did COC(=O)C1=C(C(=O)OC)C2CCCC1C1N=NN(c3ccccc3)C21 (stereo not given) do in these assays?
TAAR1 ag: inactive; TAAR1 antagonist: inactive

Results for O=C(/C=C/c1ccc(Cl)c([N+](=O)[O-])c1)Nc1ccc(NC(=O)c2ccco2)cc1 ?
TAAR1 ag: inactive; GPR7 antag: inactive; TAAR1 antagonist: inactive

What do the screens show for `CN(C)c1ccc2c3c(ccc(N(C)C)c13)COC2`?
OX1R antag-1: inactive; CHO parental Ca: inactive; TAAR1 ag: inactive; OX1R antag-2: inactive; GPR7 antag: inactive; TAAR1 antagonist: inactive

How did Cc1nn(-c2ccccc2)c(N)c1N=O do in these assays?
OX1R antag-1: 61; CHO parental Ca: inactive; TAAR1 ag: inactive; OX1R antag-2: inactive; GPR7 antag: inactive; TAAR1 antagonist: inactive

Results for O=C(Nc1cnn(Cc2ccc(F)cc2)c1)c1cnccn1 ?
OX1R antag-1: inactive; CHO parental Ca: inactive; TAAR1 ag: inactive; OX1R antag-2: inactive; GPR7 antag: 16.9; TAAR1 antagonist: inactive

What do the screens show for `COC(=O)C1=C(C)N(Cc2ccc(Cl)cc2)C(=S)NC1c1cccc(F)c1` (stereo not given)?
TAAR1 ag: inactive; TAAR1 antagonist: inactive

Results for CC(=O)c1cccc(S(=O)(=O)NCC(c2ccco2)N2CCCCC2)c1 (stereo not given) ?
OX1R antag-1: inactive; CHO parental Ca: inactive; TAAR1 ag: inactive; OX1R antag-2: inactive; GPR7 antag: inactive; TAAR1 antagonist: inactive

Results for Cc1sc2ncnc(NCCc3ccc(S(N)(=O)=O)cc3)c2c1C ?
OX1R antag-1: inactive; CHO parental Ca: 53; TAAR1 ag: inactive; OX1R antag-2: inactive; GPR7 antag: inactive; TAAR1 antagonist: inactive

Results for COc1ccc(-c2cc(C3CCN(c4ccc(C(C)=O)cc4[N+](=O)[O-])CC3)[nH]n2)cc1 ?
OX1R antag-1: inactive; CHO parental Ca: 50.0; TAAR1 ag: inactive; OX1R antag-2: inactive; GPR7 antag: inactive; TAAR1 antagonist: inactive

What do the screens show for `O=[N+]([O-])c1cc(C(F)(F)F)ccc1N1CCN(CCO)CC1`?
OX1R antag-1: inactive; CHO parental Ca: inactive; TAAR1 ag: inactive; OX1R antag-2: inactive; GPR7 antag: inactive; TAAR1 antagonist: inactive

What do the screens show for `COc1ccc(NC(=O)N(Cc2cc3cc(C)ccc3[nH]c2=O)CC2CCCO2)cc1` (stereo not given)?
OX1R antag-1: inactive; CHO parental Ca: inactive; TAAR1 ag: inactive; OX1R antag-2: inactive; GPR7 antag: inactive; TAAR1 antagonist: inactive

What do the screens show for `C[C@@H]1NS(=O)(=O)c2c(F)cccc2O[C@@H]1c1ccccc1`?
TAAR1 ag: inactive; TAAR1 antagonist: inactive

What do the screens show for `O=C(c1ccc(NC(=S)NCc2ccc(Cl)cc2)cc1)N1CCCCC1`?
OX1R antag-1: inactive; CHO parental Ca: inactive; TAAR1 ag: 43.7; OX1R antag-2: inactive; GPR7 antag: inactive; TAAR1 antagonist: inactive

What do the screens show for `O=C(CN1C(=O)/C(=C/c2ccccc2)Sc2ccccc21)NCCCN1CCOCC1`?
OX1R antag-1: inactive; CHO parental Ca: inactive; TAAR1 ag: inactive; OX1R antag-2: inactive; GPR7 antag: inactive; TAAR1 antagonist: inactive

How did O=C(Nc1ncc(Cc2ccc(SC(F)F)cc2)s1)c1ccccc1 do in these assays?
OX1R antag-1: inactive; CHO parental Ca: inactive; TAAR1 ag: 44.3; OX1R antag-2: inactive; GPR7 antag: inactive; TAAR1 antagonist: inactive

What do the screens show for `O=C(COC(=O)c1ccc(O)cc1)Nc1cc(S(=O)(=O)N2CCOCC2)ccc1Cl`?
OX1R antag-1: inactive; CHO parental Ca: inactive; TAAR1 ag: inactive; OX1R antag-2: inactive; TAAR1 antagonist: 53.3

What do the screens show for `Cc1ccc(N(CCC#N)C(=O)COC(=O)C2CCN(c3ccc(C(F)(F)F)cn3)CC2)cc1`?
OX1R antag-1: inactive; CHO parental Ca: inactive; TAAR1 ag: inactive; OX1R antag-2: inactive; TAAR1 antagonist: inactive

How did O=C(NCc1ccccc1)c1onc(CSc2ccccc2)c1C(=O)NCC1CC1 do in these assays?
OX1R antag-1: inactive; CHO parental Ca: 47; TAAR1 ag: inactive; OX1R antag-2: inactive; TAAR1 antagonist: 56

Results for Cc1cc(=O)oc(C)c1C(=O)NCC1COc2ccccc2O1 (stereo not given) ?
OX1R antag-1: inactive; CHO parental Ca: inactive; TAAR1 ag: 39.9; OX1R antag-2: inactive; GPR7 antag: inactive; TAAR1 antagonist: inactive

What do the screens show for `CCCc1nc2ccccc2c(C(=O)OCC(=O)N2CCc3ccccc32)c1CC`?
OX1R antag-1: inactive; CHO parental Ca: inactive; TAAR1 ag: inactive; OX1R antag-2: inactive; GPR7 antag: inactive; TAAR1 antagonist: 52.2

Results for O=C(O)C(Cc1c[nH]c2ccccc12)NS(=O)(=O)c1cccc2nsnc12 (stereo not given) ?
OX1R antag-1: 61.0; CHO parental Ca: inactive; TAAR1 ag: inactive; OX1R antag-2: inactive; GPR7 antag: inactive; TAAR1 antagonist: inactive

What do the screens show for `O=C(NCCCCNCCCNC(=O)c1ccccc1)c1ccccc1`?
OX1R antag-1: inactive; CHO parental Ca: inactive; TAAR1 ag: inactive; OX1R antag-2: inactive; TAAR1 antagonist: inactive

Results for CC(=O)c1c(C)[nH]c(C(=O)CSc2nc3ccccc3n2C)c1C ?
OX1R antag-1: 108.3; CHO parental Ca: 50.8; TAAR1 ag: inactive; OX1R antag-2: 78.2; GPR7 antag: inactive; TAAR1 antagonist: 55.0

What do the screens show for `Cc1ccc(S(=O)(=O)Nc2n[nH]nc2C(=O)NC2CCCCC2)cc1`?
OX1R antag-1: inactive; CHO parental Ca: inactive; TAAR1 ag: inactive; OX1R antag-2: inactive; GPR7 antag: inactive; TAAR1 antagonist: inactive

What do the screens show for `C[C@@H]1CCCCO[C@@H](CN(C)C(=O)Nc2ccc3c(c2)OCO3)[C@@H](C)CN([C@H](C)CO)C(=O)c2cc(NC(=O)Nc3ccc(C(F)(F)F)cc3)ccc2O1`?
TAAR1 ag: inactive; TAAR1 antagonist: inactive

Results for Cc1ccc(NC(=O)c2oc3ccc(S(=O)(=O)N4CCOCC4)cc3c2C)c(C)c1 ?
OX1R antag-1: inactive; CHO parental Ca: inactive; TAAR1 ag: inactive; OX1R antag-2: inactive; GPR7 antag: inactive; TAAR1 antagonist: inactive

What do the screens show for `C[C@@H]1CN([C@@H](C)CO)C(=O)CCCn2cc(nn2)CO[C@H]1CN(C)C(=O)NC1CCCCC1`?
TAAR1 ag: inactive; TAAR1 antagonist: inactive

Results for COc1cc2ccccc2cc1C(=O)Nc1nccs1 ?
OX1R antag-1: 63.8; CHO parental Ca: inactive; TAAR1 ag: inactive; OX1R antag-2: inactive; GPR7 antag: inactive; TAAR1 antagonist: inactive

How did Cc1ccc(C(=O)Nc2ccsc2C(=O)O)cc1 do in these assays?
OX1R antag-1: inactive; CHO parental Ca: inactive; TAAR1 ag: inactive; OX1R antag-2: inactive; GPR7 antag: inactive; TAAR1 antagonist: inactive

Results for CCOC(=O)N1CCN(C(=O)C2CCCN(S(=O)(=O)c3ccc(C)cc3)C2)CC1 (stereo not given) ?
OX1R antag-1: inactive; CHO parental Ca: inactive; OX1R antag-2: inactive; GPR7 antag: inactive

What do the screens show for `CC(C)NC(=O)c1noc2cc([N+](=O)[O-])ccc12`?
OX1R antag-1: 67.2; CHO parental Ca: inactive; TAAR1 ag: inactive; OX1R antag-2: inactive; GPR7 antag: inactive; TAAR1 antagonist: inactive

What do the screens show for `O=C(CN1C(=O)c2ccc([N+](=O)[O-])cc2C1=O)NC1CCCCCC1`?
OX1R antag-1: 65; CHO parental Ca: inactive; TAAR1 ag: inactive; OX1R antag-2: inactive; TAAR1 antagonist: inactive
